For series [1], the target named is T1, Cholesterol side-chain cleavage enzyme, mitochondrial (Bos taurus, UniProt P00189).
T1 sequence (P00189 whole entry): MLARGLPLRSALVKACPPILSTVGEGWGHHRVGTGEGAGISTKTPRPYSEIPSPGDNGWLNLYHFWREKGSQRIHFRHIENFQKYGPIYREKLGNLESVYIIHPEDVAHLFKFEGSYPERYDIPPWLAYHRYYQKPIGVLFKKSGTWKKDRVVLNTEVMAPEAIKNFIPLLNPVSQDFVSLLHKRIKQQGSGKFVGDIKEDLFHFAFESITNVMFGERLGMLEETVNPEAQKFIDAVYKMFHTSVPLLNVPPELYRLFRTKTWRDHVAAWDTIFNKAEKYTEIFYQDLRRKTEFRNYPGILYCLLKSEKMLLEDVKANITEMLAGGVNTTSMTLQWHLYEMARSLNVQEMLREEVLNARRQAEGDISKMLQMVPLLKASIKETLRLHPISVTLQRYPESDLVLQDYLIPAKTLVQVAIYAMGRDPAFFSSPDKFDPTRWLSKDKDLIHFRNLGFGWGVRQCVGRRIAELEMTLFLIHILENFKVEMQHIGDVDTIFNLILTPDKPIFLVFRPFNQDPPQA
Description: Inhibition of bovine cholesterol side-chain cleavage desmolase, cytochrome P450 11A1; none. As to conditions: cattle; call rule not given here. In short, it runs like this: (§1)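 Enzyme source was the mitochondrial fraction of bovine adrenal cortex, stored at -70 °C. Substrate [14C]cholesterol; [14C]isocaproic acid released was measured. Inhibitors were added in 10 μL ethanol (ethanol alone in controls) to a 1.0 mL assay and preincubated 5 min at 30 °C. The reaction was started with 1 mg mitochondrial protein and sampled at 2, 4 and 6 min. Result given as % of control rate; apparent Ki from Lineweaver-Burk plots.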

Series [2] deals with T2, Aromatase (Homo sapiens, UniProt P11511).
T2 sequence (P11511 whole entry): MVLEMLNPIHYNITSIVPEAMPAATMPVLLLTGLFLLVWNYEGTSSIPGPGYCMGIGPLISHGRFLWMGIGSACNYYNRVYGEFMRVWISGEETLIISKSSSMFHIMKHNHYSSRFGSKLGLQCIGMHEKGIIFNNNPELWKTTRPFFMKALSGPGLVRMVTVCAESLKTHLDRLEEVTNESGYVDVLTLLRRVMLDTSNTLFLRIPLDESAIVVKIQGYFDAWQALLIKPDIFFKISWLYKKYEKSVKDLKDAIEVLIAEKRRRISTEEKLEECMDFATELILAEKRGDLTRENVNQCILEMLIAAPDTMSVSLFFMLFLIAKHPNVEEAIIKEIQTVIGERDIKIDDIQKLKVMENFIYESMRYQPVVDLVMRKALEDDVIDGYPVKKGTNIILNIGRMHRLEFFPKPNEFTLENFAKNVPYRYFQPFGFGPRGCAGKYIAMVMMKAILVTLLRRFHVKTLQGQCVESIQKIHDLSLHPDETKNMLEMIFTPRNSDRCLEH
Description: Inhibition of human placental aromatase Cytochrome P450 19A1; none.

For series [3], the target named is T1, Cholesterol side-chain cleavage enzyme, mitochondrial. Description: (§2) Inhibition of bovine cholesterol side-chain cleavage desmolase, cytochrome P450 11A1. Set-up: concentration or dose not given beside the values. As to conditions: cattle. Put shortly:
as §1

The target is the same in series [4]. Described as §2. As to conditions: cattle. Put shortly: as §1

The results in this text go back to ChEMBL document CHEMBL1122309 (J Med Chem, 1983).

Each structure is given as a SMILES string.

With `CCC1(c2ccc(N)c(O)c2)CCC(=O)NC1=O` (stereo not drawn), the Inhibition result in series [1] and in series [2] was “Not Active” each time.

In turn, `CCC1(c2ccc(N)cc2)CC(N)C(=O)NC1=O` (stereo not drawn) yielded an Inhibition in series [3] of 45%.

Take `CCC1(c2ccc(N)cc2)CCC(=O)N(N)C1=O` (stereo not drawn): the Inhibition in series [3] is reported as 50%.

As for `CCC1(c2ccc(NC(C)=O)cc2)CCC(=O)NC1=O` (stereo not drawn), the Inhibition entry in series [1] and in series [2] was “Not Active” in each case.

In the case of `CCC1(c2cccc(N)c2)CCC(=O)NC1=O` (stereo not drawn), in series [4], the Inhibition is recorded as 13%.

Compound `CCC1(c2ccc(NC=O)cc2)CCC(=O)NC1=O` (stereo not drawn) gave an Inhibition in series [3] of 12%.

In the case of `CCC1(c2ccc(O)c([N+](=O)[O-])c2)CCC(=O)NC1=O` (stereo not drawn), the Inhibition entry in series [1] and in series [2] was “Not Active” each time.

Regarding `CCC1(c2ccc(O)c(N)c2)CCC(=O)NC1=O` (stereo not drawn), the figures for the Inhibition in series [3] and in series [2] were 35% and “Not Active”, respectively.

`CCC1(c2ccc([N+](=O)[O-])cc2)CCC(=O)NC1=O` (stereo not drawn) [4-NITROGLUTETHIMIDE]: in series [3], the Inhibition worked out at 20%.

As to `CCC1(c2ccc(N)cc2)CCC(=O)NC1=O` (stereo not drawn) [AMINOGLUTETHIMIDE], the Inhibition in series [3] was found to be 85%.

On to `CCC1(c2ccccc2)CCC(=O)NC1=O` (stereo not drawn) [GLUTETHIMIDE], for which the Inhibition entry in series [1] and in series [2] was “Not Active” each time.

With `CCC1(c2ccc(O)cc2)CCC(=O)NC1=O` (stereo not drawn) [P-HYDROXYGLUTETHIMIDE], the Inhibition result in series [1] and in series [2] was “Not Active” throughout.

The term Inhibition denotes the drop in the measured response relative to a control, in per cent.
